# Laboratory results: paper PMC4860949 (Bioorganic & medicinal chemistry, 2016)
# “And” between values parts separate entries of the source, which are not always exact repeats. Identical values can stand only once. “Also recorded” adds a separate entry of the source.
# What was measured:
# [1] = tested on: Dd2 drug-resistant strain of P. falciparum; experiment: Antimalarial bioassay: 72 h in vitro parasite growth assay, SYBR Green I; type: cell-based, Plasmodium falciparum; conditions: for Antiplasmodial activity (in words): Dd2 drug-resistant strain of P. falciparum; for Concentration at which compound was inactive in antimalarial assay: Dd2 strain, inactive at this (highest tested) dose
# Summary of the method: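 Ring-stage Dd2 cultures (1% hematocrit, 1% parasitaemia) were grown for 72 h with increasing test compound concentrations at 37 °C in a humidified chamber under low oxygen (5.06% CO2, 4.99% O2, 89.95% N2). Viability was measured by SYBR Green I DNA quantitation. IC50 came from nonlinear regression as the mean of three independent determinations in duplicate, ± S.E.M. Artemisinin served as positive control.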
# [2] = tested on: HEK293 (Human Embryonic Kidney) cells; experiment: In vitro cytotoxicity against HEK293 cells; type: cell-based; conditions: 24 h
# [3] = tested on: 3D7 strain of P. falciparum; conditions: chloroquine-sensitive strain; cited from earlier work
smiles,measurement,setting,value
"C[C@H]1[C@H](C)CC[C@]2(C(=O)O)CC[C@]3(C)C(=CC[C@@H]4[C@@]5(C)CC[C@H](O)C(C)(C)[C@@H]5CC[C@]43C)[C@H]12 [Compound 5, ursolic acid]",Antiplasmodial activity (in words),[1],inactive
same,Concentration at which compound was inactive in antimalarial assay,[1],40 µM
"CC(C)=CCCC1=CCC2(C(=O)C(C)(C)C(=O)C(C)(C)C2=O)C(CC(C)C)C1 (racemic) [Compound 2, (±)-2,2,4,4-tetramethyl-11-isobutyl-9-(4-methyl-3-penten-1-yl)-spiro[5.5]undec-8-ene-1,3,5-trione]",Antiplasmodial activity (in words),[1],moderate antiplasmodial activity
same,Concentration up to which no inhibition/toxicity to HEK cells was detected,[2],100 µM
"C=C(C)[C@@H]1CC[C@]2(C(=O)O)CC[C@]3(C)[C@H](CC[C@@H]4[C@@]5(C)CC[C@H](O)C(C)(C)[C@@H]5CC[C@]43C)[C@@H]12 [Compound 3, betulinic acid]",Antiplasmodial activity (in words),[1]; listed as Betulinic acid (3),moderate inhibitory effect
same,Inhibition of 3D7 strain of P. falciparum (in words),[3],inhibit
"CCCCCC(=O)c1c(O)cc(O)c2c1OC1=C(C(=O)C(C)(C)C(=O)C1(C)C)C2CC(C)C (racemic) [Compound 1, (±)-4,9-dihydro-6,8-dihydroxy-2,2,4,4-tetramethyl-5-hexanoyl-9-isobutyl-1H-xanthene-1,3(2H)-dione]",Antiplasmodial activity (in words),[1],strong antiplasmodial activity; also recorded: strong antimalarial activity
same,Concentration up to which no inhibition/toxicity to HEK cells was detected,[2],3.125 µM
"CCCCCC(=O)c1c(O)cc(O)cc1O [Compound 6, 1-(2,4,6-trihydroxyphenyl)-1-hexanone]",Antiplasmodial activity (in words),[1],inactive
same,Concentration at which compound was inactive in antimalarial assay,[1],90 µM and 80 µM
